Screening data deposited in PubChem BioAssay by several laboratories.
A selection: hits, their analogues and other compounds. The true share with any hit is near 1.4%.
PG9 Ab binder: PG9 antibody binding by small molecule | inhibition, % at 6.7 µM | actives 0.43% (n = 360,000) | TR-FRET gp120-PG9 antibody binding | AID 624416; in the data active = inhibition above about 8.5%
Rev-erbA mod: Rev-erb alpha (human) modulation; P20393; Rev-erbα–FITC-DNA binding, fluorescence polarization, 90 min; activity, % at 10 µM; actives 0.79% (n = 370,000);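 active = activity above about 14%, limit read from the data; passing the limit was not always enough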
NR2E3 ag-1: activates human photoreceptor nuclear receptor NR2E3; inhibition of corepressor binding, % at 4.78 µM; actives 0.12% (n = 320,000); GST-NR2E3/biotin-RetCOR TR-FRET, 1536-well; Q9Y5X4;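 active = percent inhibition above the cutoff of mean plus 3 SD of all tested compounds, set per screening campaign, cut at about 20% in these data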
Target sequence (Q9Y5X4 whole entry, looked up): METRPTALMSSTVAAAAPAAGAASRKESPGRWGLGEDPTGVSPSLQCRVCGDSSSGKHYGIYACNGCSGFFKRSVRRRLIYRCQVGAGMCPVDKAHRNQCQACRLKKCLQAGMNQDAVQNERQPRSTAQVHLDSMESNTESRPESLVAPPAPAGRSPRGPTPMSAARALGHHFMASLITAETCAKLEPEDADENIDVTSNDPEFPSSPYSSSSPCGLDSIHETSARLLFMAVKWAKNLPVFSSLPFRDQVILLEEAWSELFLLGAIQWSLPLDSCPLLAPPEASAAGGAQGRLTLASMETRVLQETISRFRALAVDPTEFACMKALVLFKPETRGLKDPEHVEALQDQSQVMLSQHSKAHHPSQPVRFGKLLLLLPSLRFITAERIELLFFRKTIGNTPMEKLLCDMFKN
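Material: NR2E3–RetCOR corepressor complex / Incubation: Compound–protein incubation for 5 h at 4 °C / Dosing: compound at 4.8 µM, single dose / Detection: time-resolved FRET / Benchmarks: high control biotin, low control 0.6% DMSO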
NR2E3 ag-2: human photoreceptor-specific nuclear receptor agonism; inhibition of corepressor binding, % at 3.98 µM; CHO-S Gal4-NCOR/VP16-NR2E3 two-hybrid, luciferase; actives 0.35% (n = 360,000);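 active = inhibition above the mean of all tested compounds plus 3 SD, cut at about 70% in these data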;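 also: higher means lower luciferase signal from less NR2E3 corepressor binding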
NR1D1 mod conf: confirmation of modulators of human Rev-erb alpha DNA binding; shares compounds with Rev-erbA mod; Rev-erb alpha FITC-DNA binding, fluorescence polarization, 90 min; activation, % at 25 µM; actives 61% (n = 3,000);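 active = activation at or above a set limit, or at least 3 SD above the negative control mean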
RORg counter: counter-screen for Rev-erb alpha modulators: RORgamma DNA binding. shares compounds with Rev-erbA mod. purified RORgamma protein-FITC-DNA binding, fluorescence polarization. IC50, µM. actives 8% (n = 910). AID 1259320;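 active = Compounds whose fitted half-maximal concentration for disrupting protein-DNA binding is below 10 micromolar; the record names Rev-erb in its text, so the target is in doubt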
Each line names hits and unclear results; the compound was inactive in the other large screens (follow-up assays come after a bar, where shown).

O=C(CSc1nnc(-c2cccs2)n1-c1ccccc1)Nc1ccccc1	PG9 Ab binder 54.3, Rev-erbA mod 111.8 | NR1D1 mod conf 92.5
Cc1nc(SCC(=O)NC2CCCC2)c2oc3ccccc3c2n1	Rev-erbA mod 35 (no result: NR2E3 ag-1) | NR1D1 mod conf 652 | RORg counter inactive
Cc1cc(C)cc(N2CC(O)=C(c3nc4ccccc4c(=O)[nH]3)C2=N)c1	Rev-erbA mod 21.1 | NR1D1 mod conf 33.1 | RORg counter inactive
Cn1c2ccccc2c(=O)c2c(=O)n(C3CCCCCC3)c(C3CCCCC3)nc21	Rev-erbA mod 160.7 (no result: NR2E3 ag-1) | NR1D1 mod conf 79.4
O=C(CSc1nnc(-c2ccc(Cl)cc2)n1-c1ccccc1)Nc1ccc(Oc2ccccc2)cc1	Rev-erbA mod 21.9 (no result: PG9 Ab binder, NR2E3 ag-1, NR2E3 ag-2) | NR1D1 mod conf inactive
Cc1ccc(-c2nc3ncccn3c2NC(=O)c2cccc(C)c2)cc1	none (no result: PG9 Ab binder, NR2E3 ag-1, NR2E3 ag-2)
Cn1c(=O)cc(OCCCC(=O)Nc2cc(C(F)(F)F)ccn2)c2ccccc21	none (no result: PG9 Ab binder, NR2E3 ag-1, NR2E3 ag-2)
COc1ccc(OCC(=O)Nc2cccc(-c3nc4ccccc4o3)c2)cc1	Rev-erbA mod 26.4 | NR1D1 mod conf inactive
COc1ccc(-n2c(SCC(=O)Nc3ccc(Oc4ccccc4)cc3)nnc2-c2ccccc2)cc1	none (no result: PG9 Ab binder, NR2E3 ag-1, NR2E3 ag-2)
COCc1cn(-c2cccc(-c3noc4c3C(=O)N(CC(=O)N3CCOCC3)CC4)c2)nn1	none (no result: PG9 Ab binder, NR2E3 ag-1, NR2E3 ag-2)
CC(C)(C#N)Cc1cc(CC(C)(C)C#N)cc(C(C)(C)C)c1	Rev-erbA mod 22 | NR1D1 mod conf 43 | RORg counter inactive
O=C(Nc1ccc(O)c(-c2nc3ccccc3s2)c1)c1cccs1	PG9 Ab binder 36.1, Rev-erbA mod 360.1 | NR1D1 mod conf 702.9 | RORg counter inactive
O=C(Nc1ccc(-c2nc3cc(Cl)ccc3c(=O)o2)cc1)c1ccco1	Rev-erbA mod 27.3 | NR1D1 mod conf inactive
CCOc1cc(/C=C2\NC(=O)NC2=O)cc([N+](=O)[O-])c1O	Rev-erbA mod 19.3 | NR1D1 mod conf inactive
COc1cccc2cc3c(nc12)C[C@@H]1CCCC(=O)N2CCC[C@@]12C3	none (no result: PG9 Ab binder, NR2E3 ag-1, NR2E3 ag-2)
Cc1cc(=O)oc2cc(OCC(=O)Nc3ccc(S(=O)(=O)N(C)C)cc3)ccc12	Rev-erbA mod 23.2 | NR1D1 mod conf 30.3 | RORg counter inactive
S=C(NCc1ccc(Cl)cc1)Nc1ccccc1	none
Cc1ccc(CSc2nnc(-c3cccs3)o2)cc1C	none (no result: PG9 Ab binder, NR2E3 ag-1, NR2E3 ag-2)
CCn1c(=O)c(C(=O)NNC(=O)Cc2ccccc2)c(O)c2ccccc21	Rev-erbA mod 32.8 | NR1D1 mod conf inactive
CCCNC(=O)C[C@H]1CC[C@H]2[C@@H](COc3ccc(NC(=O)Nc4ccc(C#N)cc4)cc3C(=O)N2C)O1	Rev-erbA mod 36 (no result: PG9 Ab binder, NR2E3 ag-1, NR2E3 ag-2) | NR1D1 mod conf 19
COC(=O)c1cnn(-c2ccc(F)cc2F)c1/C=N/NC(=S)Nc1ccccc1	none (no result: PG9 Ab binder, NR2E3 ag-1, NR2E3 ag-2)
CC(=O)c1c(C)[nH]c(C(=O)Nc2cc(S(=O)(=O)N3CCCCC3)ccc2C)c1C	Rev-erbA mod 16.8 | NR1D1 mod conf inactive
FC(F)(F)c1ccc(N2CCN(c3ncnc4c3nnn4Cc3ccccc3)CC2)nc1	Rev-erbA mod 21 | NR1D1 mod conf inactive
CCOC(=O)c1c(NC(=O)c2c(Br)cnn2CC)sc(C)c1C	Rev-erbA mod 28 | NR1D1 mod conf inactive
CCNC(=O)C[C@H]1CC[C@H]2[C@@H](COc3ccc(NC(=O)c4ccc5c(c4)OCO5)cc3C(=O)N2C)O1	Rev-erbA mod 141 (no result: PG9 Ab binder, NR2E3 ag-1, NR2E3 ag-2) | NR1D1 mod conf 48 | RORg counter inactive
CC(C)C(=O)Nc1cccc(-c2nc3ccccc3o2)c1	Rev-erbA mod 21.3 | NR1D1 mod conf 19.0
O=C(CSc1ncnc2ccccc12)Nc1ccc2c(c1)OCCO2	none
O=c1[nH]c(/C=C/c2ccccc2OC(F)F)nc2c1cnn2-c1ccccc1	Rev-erbA mod 23.8 | NR1D1 mod conf inactive
CCCCCCC(=O)OCC(=O)c1ccc2c(c1)NC(=O)CO2	none
C=CCOc1ccc(/C(O)=C2\C(=O)C(=O)N(CCN(C)C)C2c2cccs2)cc1 (stereo unspecified)	Rev-erbA mod 29.4 | NR1D1 mod conf 34.9 | RORg counter inactive
CCCN1C(=O)S/C(=C/c2ccc(N3CCOCC3)o2)C1=O	Rev-erbA mod 47 | NR1D1 mod conf 45 | RORg counter inactive
CCOc1cc(CCNC(=O)c2cc3ccsc3n2C)ccc1OC	none (no result: PG9 Ab binder, NR2E3 ag-1, NR2E3 ag-2)
CCCC1CCC2(CC1)CCC2OC(=S)Nc1ccccc1Cl (stereo unspecified)	none (no result: PG9 Ab binder, NR2E3 ag-1, NR2E3 ag-2)
N#C/C(=C/c1ccc(N2CCCCC2)o1)C(=O)Nc1ccc(Cl)cc1	none
CCCCCn1c2c(c(=N)c3ccccc31)CCC2	none
COCCN(Cc1cc2cc(C)ccc2n2nnnc12)C(=S)Nc1ccc(C)cc1	Rev-erbA mod 104 | NR1D1 mod conf 49 | RORg counter inactive
CC(Sc1nc2ccccc2c(=O)n1C)C(=O)Nc1ccc2c(c1)OCCO2 (stereo unspecified)	Rev-erbA mod 27 | NR1D1 mod conf 12
O=C(c1ccc(Cl)cc1)c1cnc(Nc2ccccc2Cl)s1	Rev-erbA mod 35 | NR1D1 mod conf inactive
CCCc1cc(=O)oc2cc(C)cc(OCc3nn[nH]n3)c12	none
CCOc1ccc(CCNC(=O)COC(=O)c2ccc(S(C)(=O)=O)cc2)cc1OCC	Rev-erbA mod 17 | NR1D1 mod conf inactive
Cc1ccc(Cl)cc1NC(=O)Cn1cc(C(F)(F)F)cc(Cl)c1=O	none
CCOc1ccccc1NC(=O)c1nnn(CC(=O)Nc2cc(C)cc(C)c2)c1N	Rev-erbA mod 21.3 | NR1D1 mod conf 32.1 | RORg counter inactive
CN(CCC#N)c1ccc(/C=C(\C#N)c2ccccn2)cc1	Rev-erbA mod 71.4 | NR1D1 mod conf 74.7 | RORg counter inactive
COc1ccccc1C(=O)COC(=O)c1ccc(-n2cnnn2)cc1	none
CCCCc1ccc(NC(=O)COC(=O)c2ccc3ncsc3c2)cc1	Rev-erbA mod 17 (no result: NR2E3 ag-1) | NR1D1 mod conf inactive
CN1C(=O)C[C@@](C#N)(C(=O)N2CCOCC2)[C@H]1c1ccccc1	none (no result: PG9 Ab binder, NR2E3 ag-1, NR2E3 ag-2)
CCOC(=O)[C@]12CCCC3=C1N(CCC3)C(=O)[C@@H](CC(=O)NCc1cccc3ccccc13)C2	none (no result: PG9 Ab binder, NR2E3 ag-1, NR2E3 ag-2)
CCOC(=O)c1c(NC(=O)CSc2nc3ccccc3c(=O)n2-c2ccc(F)cc2)sc(C(C)=O)c1C	Rev-erbA mod 114.0 | NR1D1 mod conf 29.7
COc1ccccc1C(=O)NCCC(=O)Nc1nc2ccccc2[nH]1	none
CCOC(=O)c1[nH]c2ccc(OC)cc2c1NC(=S)N1CCN(c2ccccn2)CC1	none
COC(=O)[C@]12C[C@H](CC(=O)NCc3ccc(OC)c(OC)c3)C(=O)N(Cc3ccco3)C1=C[C@H](C(C)(C)C)O[C@@H]2C	none (no result: PG9 Ab binder, NR2E3 ag-1, NR2E3 ag-2)
COC(=O)c1sccc1NC(=O)C12CC3CC(CC(C3)C1)C2	Rev-erbA mod 25 | NR1D1 mod conf 22
CC(=O)N1CCCN(C(=O)Cn2cnc3ccccc3c2=O)CC1	none (no result: PG9 Ab binder, NR2E3 ag-1, NR2E3 ag-2)
